What was measured:
[1] = tested on: HeLa; assay: Antiproliferative activity against human HeLa cell line assessed as incorporation [14C]thymidine; type: functional, cell-based
How it was run: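 HeLa cervical carcinoma cells. Proliferation was read as ¹⁴C-thymidine incorporation into cellular DNA, and the IC₅₀ for inhibition of proliferation was derived from that.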

[2] = target: Cyclin-dependent kinase 1/cyclin B (Homo sapiens, UniProt P06493); assay: Inhibition of CDK1/cyclinB by Flashplate assay; type: protein-complex assay
How it was run: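 CDK1 complexed with cyclin B phosphorylated a biotinylated histone-H1 peptide substrate using ³³P-γ-ATP. The substrate was immobilized in a Flashplate format, and inhibition was read as reduced ³³P incorporation into the substrate.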

**Q.** Which IC50 [1] does the source give for `N[C@H]1CC[C@H](Nc2nccc(-c3c[nH]c4ncccc34)n2)CC1` here?
**A.** Its IC50 is 1 nM.

**Q.** And the IC50 [2]?
**A.** The IC50 was 2 nM.

**Q.** `CN(C)CCn1cc(-c2ccnc(NC3CCCCC3)n2)c2cccnc21` was tested. Which IC50 [1] did it give?
**A.** The IC50 was 8900 nM.

**Q.** With `Cc1ccccc1Nc1nccc(-c2c[nH]c3ncccc23)n1` as the compound, how does the IC50 [2] read?
**A.** The IC50 was 3 nM.

**Q.** Which IC50 [1] does the source give for `Cc1cc(CCN2CCCCC2)ccc1Nc1nccc(-c2c[nH]c3ncccc23)n1` here?
**A.** The IC50 was 3 nM.

**Q.** And the IC50 [2]?
**A.** The IC50 was 1 nM.

**Q.** Which results are given for `Clc1ccccc1Nc1nccc(-c2c[nH]c3ncccc23)n1`?
**A.** IC50 [1]: 140 nM; IC50 [2]: 9 nM

**Q.** Which IC50 [1] does the source give for `Cc1[nH]c2ncccc2c1-c1ccnc(N[C@H]2CC[C@H](N)CC2)n1` here?
**A.** Its IC50 is 130 nM.

**Q.** What about the IC50 [2] of the same compound?
**A.** The IC50 was 280 nM.

**Q.** Which IC50 [1] does the source give for `COc1ccccc1Nc1nccc(-c2c[nH]c3ncccc23)n1` here?
**A.** The IC50 was 350 nM.

**Q.** For `Oc1ccccc1Nc1nccc(-c2c[nH]c3ncccc23)n1`, which IC50 [1] is on record?
**A.** Its IC50 is 955 nM.

**Q.** For `c1cnc2[nH]cc(-c3ccnc(NCC4CCCCC4)n3)c2c1`, which IC50 [1] is on record?
**A.** The IC50 was 368 nM.

**Q.** With `CCc1ccccc1Nc1nccc(-c2c[nH]c3ncccc23)n1` as the compound, how does the IC50 [1] read?
**A.** The IC50 was 292 nM.

**Q.** For `Cn1cc(-c2ccnc(NC3CCCCC3)n2)c2cccnc21`, which IC50 [1] is on record?
**A.** The IC50 was 52100 nM.

**Q.** What about the IC50 [2] of the same compound?
**A.** The IC50 was over 10000 nM.

**Q.** `CS(=O)(=O)n1cc(-c2ccnc(NC3CCCCC3)n2)c2cccnc21` was tested. Which IC50 [1] did it give?
**A.** The IC50 was 393 nM.

**Q.** How did the IC50 [1] turn out when `Fc1ccccc1Nc1nccc(-c2c[nH]c3ncccc23)n1` was run?
**A.** The IC50 was 92 nM.

**Q.** How did the IC50 [1] turn out when `Cc1cc(CCN2CCOCC2)ccc1Nc1nccc(-c2c[nH]c3ncccc23)n1` was run?
**A.** Its IC50 is 3 nM.

**Q.** And the IC50 [2]?
**A.** Its IC50 is 1.9 nM.

**Q.** How did the IC50 [1] turn out when `c1ccc(Nc2nccc(-c3c[nH]c4ncccc34)n2)cc1` was run?
**A.** Its IC50 is 382 nM.

**Q.** Which results are given for `Brc1ccccc1Nc1nccc(-c2c[nH]c3ncccc23)n1`?
**A.** IC50 [1]: 95 nM; IC50 [2]: 13 nM

**Q.** Which IC50 [1] does the source give for `Cc1ccc(Nc2nccc(-c3c[nH]c4ncccc34)n2)cc1` here?
**A.** The IC50 was 220 nM.

**Q.** How did the IC50 [1] turn out when `Cc1cc(CCN2CCCC2)ccc1Nc1nccc(-c2c[nH]c3ncccc23)n1` was run?
**A.** Its IC50 is 3 nM.

**Q.** What about the IC50 [2] of the same compound?
**A.** The IC50 was 0.6 nM.

**Q.** Which IC50 [1] does the source give for `CC(=O)n1cc(-c2ccnc(NC3CCCCC3)n2)c2cccnc21` here?
**A.** The IC50 was 23 nM.

**Q.** `c1cnc2[nH]cc(-c3ccnc(NC4CCCCC4)n3)c2c1` was tested. Which IC50 [1] did it give?
**A.** The IC50 was 31 nM.

**Q.** For `FC(F)(F)c1ccccc1Nc1nccc(-c2c[nH]c3ncccc23)n1`, which IC50 [1] is on record?
**A.** Its IC50 is 392 nM.

**Q.** Which results are given for `Cc1cc(CCO)ccc1Nc1nccc(-c2c[nH]c3ncccc23)n1`?
**A.** IC50 [1]: 11 nM; IC50 [2]: 0.6 nM

Reference: ChEMBL document CHEMBL1149360, “Synthesis of 2-amino-4-(7-azaindol-3-yl)pyrimidines as cyclin dependent kinase 1 (CDK1) inhibitors” (Bioorg Med Chem Lett, 2006)
